From ChEMBL document CHEMBL1143929, “Synthesis and antiprotozoal activity of novel bis-benzamidino imidazo[1,2-a]pyridines and 5,6,7,8-tetrahydro-imidazo[1,2-a]pyridines” (Bioorg Med Chem, 2008) come the findings set out here.

For assay [1], the system named is Trypanosoma brucei rhodesiense. As to the kind of experiment: Antitrypanosomal activity against Trypanosoma brucei rhodesiense STIB900 infected mouse model assessed as survival at 25 mg/kg, po after 4 days. The assay is classed as functional. The method, boiled down: (§1)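 Acute African trypanosomiasis model in mice infected with T. b. rhodesiense STIB900. Diamidines were given intraperitoneally and prodrugs orally, dosed over 4 days. Read-outs were cures (mice surviving parasite-free for 60 days, out of 4) and average days of survival, compared against untreated infected controls.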

The test system of another assay is L6. As to the kind of experiment: Cytotoxicity against rat L6 cells. The assay is classed as cell-based.
The test system of a further assay is Plasmodium falciparum. As to the kind of experiment: Antiprotozoal activity against Plasmodium falciparum K1. The assay is classed as functional, organism-based.
The test system of assay [2] is Trypanosoma brucei rhodesiense. The experiment in a line: Antiprotozoan activity against Trypanosoma brucei rhodesiense STIB900. The assay is classed as functional, organism-based.
Assay [3] deals with Trypanosoma brucei rhodesiense. The experiment in a line: Antitrypanosomal activity against Trypanosoma brucei rhodesiense STIB900 infected mouse model assessed as survival at 5 mg/kg, ip after 4 days. Conditions: route intraperitoneal. The assay is classed as functional. The method, boiled down: as §1
The nature of assay [4]: Binding affinity to DNA.
In assay [5] the test system is Trypanosoma brucei rhodesiense. As to the kind of experiment: Antitrypanosomal activity against Trypanosoma brucei rhodesiense STIB900 infected mouse model assessed as survival at 20 mg/kg, ip after 4 days. In kind it is functional. The note with it: route intraperitoneal. In short, it runs like this: as §1
In assay [6] the test system is Trypanosoma brucei rhodesiense. As to the kind of experiment: Antitrypanosomal activity against Trypanosoma brucei rhodesiense STIB900 infected mouse model assessed as survival at 5 mg/kg, po after 4 days. In kind it is functional. The method, boiled down: as §1

For `CONC(=N)c1ccc(-c2ccc(-c3ccc(C(=N)NOC)cc3)o2)cc1` [PAFURAMIDINE], the Survival in assay [1] is over 60 days.

A word on the IC50: it is the concentration that gives 50% inhibition. The low end stands for higher potency, the high end for lower potency. `Cc1cc2nc(-c3ccc(C(=N)N)cc3)cn2cc1-c1ccc(C(=N)N)cc1`: the IC50 was found to be 6800 nM in the assay with L6, 27 nM in the assay on Plasmodium falciparum and 13 nM in assay [2]. The Survival in assay [3] was over 37.25 days.

`N=C(N)c1ccc(-c2ccc(-c3ccc(C(=N)N)cn3)o2)cc1`: the IC50 (in the assay on Plasmodium falciparum; in assay [2]) was 6.5 nM throughout. In addition, in assay [3], the Survival was over 54.5 days.

One may read the Kd as the equilibrium constant for the complex coming apart. On to `N=C(N)c1ccc(-c2ccc3nc(-c4ccc(C(=N)N)cc4)cn3c2)cc1`, for which the IC50 was determined as 2500 nM with L6, 92 nM in the assay with Plasmodium falciparum and 7.5 nM in assay [2]. In assay [4], this compound had a Kd of 20 nM. Also, the Survival in assay [5] was 22 days.

Regarding `CO/N=C(\N)c1ccc(-c2cn3cc(-c4ccc(/C(N)=N\OC)cc4)nc3cc2C)cc1`, the IC50 amounted to 17000 nM in the assay with L6, 880 nM with Plasmodium falciparum and 1740 nM in assay [2]. Besides, in assay [1], the Survival stood at 14.5 days.

Consider `CO/N=C(\N)c1ccc(-c2ccc(-c3ccc(/C(N)=N/OC)cn3)o2)cc1`, for which the Survival in assay [6] and in assay [1] was over 60 days each time.

On to `Cc1c(-c2ccc(C(=N)N)cc2)cn2cc(-c3ccc(C(=N)N)cc3)nc2c1C`, for which the IC50 with L6 amounted to 4700 nM; with Plasmodium falciparum it was 63 nM; in assay [2], 15 nM. For the same compound, the Survival in assay [3] is over 39.5 days.

On to `CO/N=C(\N)c1ccc(-c2cn3cc(-c4ccc(/C(N)=N\OC)cc4)nc3c(C)c2C)cc1`, for which the IC50 with Plasmodium falciparum is 3250 nM; in assay [2], 7210 nM. The Survival in assay [1] was determined as 15.5 days.

Take `Cc1cc(-c2ccc(C(=N)N)cc2)cn2cc(-c3ccc(C(=N)N)cc3)nc12`: the IC50 in the assay with L6 worked out at 7400 nM; in the assay on Plasmodium falciparum, 23 nM; in assay [2], 38 nM. For the same compound, in assay [3], the Survival stood at 14.75 days.

Turning to `N=C(N)c1ccc(-c2cn3c(n2)CCC(c2ccc(C(=N)N)cc2)C3)cc1` (stereo not given), the results for the IC50 (in the assay on L6; in the assay on Plasmodium falciparum; in assay [2]) were 8900 nM, 85 nM and 14 nM, respectively. Besides, the Kd in assay [4] worked out at 250 nM. Also, the Survival is 31.25 days in assay [3] and over 60 days in assay [5].

For `CO/N=C(\N)c1ccc(-c2cc(C)c3nc(-c4ccc(/C(N)=N\OC)cc4)cn3c2)cc1`, the IC50 in the assay on L6 is 9500 nM; in the assay with Plasmodium falciparum it was 614 nM; in assay [2], 2370 nM. Also, the Survival in assay [1] is over 20.25 days.

In the case of `CO/N=C(\N)c1ccc(-c2ccc3nc(-c4ccc(/C(N)=N\OC)cc4)cn3c2)cc1`, the IC50 in the assay on L6 is 6900 nM; in the assay with Plasmodium falciparum, 181 nM; in assay [2], 825 nM. In assay [1], the Survival came out at 10.75 days.

Consider `N=C(N)c1ccc(-c2ccc(-c3ccc(C(=N)N)cc3)o2)cc1` [FURAMIDINE], for which the Survival in assay [3] worked out at 35.5 days.
